Source: PubChem BioAssay (Johns Hopkins Ion Channel Center)
MrgX1 allo act = allosterically activates human MrgX1 receptor signaling | MrgX1-HEK293, Fluo-4 calcium flux, FDSS; active compounds read high | B-score at 10 µM | actives 0.63% (n = 310,000) | AID 588675;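 active = plate-corrected calcium response at least 3 library SD above typical, normal starting fluorescence, not activating the receptor alone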;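 also: compound read alongside a low EC10 to EC30 dose of BAM8-22 agonist; peak minus trough fluorescence over baseline measured at the second addition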
Target sequence (Q96LB2 whole entry, looked up): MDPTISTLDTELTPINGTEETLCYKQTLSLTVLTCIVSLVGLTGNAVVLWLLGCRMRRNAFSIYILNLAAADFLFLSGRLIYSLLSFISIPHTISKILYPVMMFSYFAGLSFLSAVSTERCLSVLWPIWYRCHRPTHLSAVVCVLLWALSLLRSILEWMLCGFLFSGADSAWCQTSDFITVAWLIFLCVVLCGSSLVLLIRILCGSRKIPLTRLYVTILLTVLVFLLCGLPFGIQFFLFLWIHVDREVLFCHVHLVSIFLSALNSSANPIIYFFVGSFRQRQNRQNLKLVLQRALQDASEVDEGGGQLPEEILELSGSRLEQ
MrgX1 agonist = human MrgX1 receptor agonism, primary screen; Q96LB2; MrgX1-HEK293 cells, Fluo-4 calcium fluorescence, agonist mode; active compounds read high; B-score at 10 µM; actives 0.44% (n = 310,000); AID 588627;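 active = calcium response B-score plate-corrected fluorescence ratio at least 3 library SD, with starting fluorescence B-score inside 5 SD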
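Material: MrgX1-expressing HEK293 cells; input: 15,000 cells per well; doses: test compound given as first of three sequential additions; schedule: overnight plating before 1 h dye loading; technique: Fluo-4 NW calcium-flux fluorescence, kinetic read; evaluation: baseline-normalised fluorescence change ratio, B-scored; control set: plate-wise positive and negative controls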
RGS4 block = human RGS4 inhibition. P49798. HEK293 M3R/RGS4 inducible, Fluo-4 calcium flux; active compounds read high; triggered by carbachol at its EC20. B-score at 10 µM. actives 0.45% (n = 310,000). AID 463165;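 active = B-score, a plate-corrected calcium signal, over three deviations above library mean, with baseline fluorescence within five deviations of library mean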;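 also: RGS4 expression induced by doxycycline in cells with stable M3 receptor; B-score is computed from the integrated fluorescence ratio over baseline after carbachol; higher B-score means a larger calcium signal and so more RGS4 inhibition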
Target sequence (P49798 whole entry, looked up): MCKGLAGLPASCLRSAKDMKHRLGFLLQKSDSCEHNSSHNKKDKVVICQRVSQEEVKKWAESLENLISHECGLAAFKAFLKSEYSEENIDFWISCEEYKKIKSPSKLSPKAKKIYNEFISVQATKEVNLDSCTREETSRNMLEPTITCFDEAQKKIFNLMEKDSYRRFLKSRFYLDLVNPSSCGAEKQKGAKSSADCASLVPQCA
MrgX1 antagonist = blocks BAM8-22 activation of human MrgX1 receptor; Q96LB2; MRGX1-HEK293 calcium flux, Fluo-4, BAM8-22 antagonism; active compounds read low; B-score at 10 µM; actives 1.3% (n = 310,000);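 active = calcium-response B-score plate-corrected more than 3 library SD below zero, starting fluorescence within 5 deviations, no agonist response on first addition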;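 also: peak minus trough fluorescence over baseline after final BAM8-22 challenge near maximal dose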
RGS4 pot = potentiators or activators of RGS4; HEK293 M3R/inducible RGS4, carbachol calcium flux Fluo4; active compounds read low; B-score at 10 µM; actives 0.92% (n = 310,000); AID 463111;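 active = B-score of the integrated calcium signal more than 4 SD below the library mean, with starting fluorescence not abnormally high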;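 also: negative B-score means reduced calcium response which marks RGS4 activation or potentiation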
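Assay system: HEK293 FlpIn-TREx cells, stable M3R, doxycycline-inducible RGS4 / Probe or stimulus: carbachol, ECmax concentration / Times: overnight RGS4 induction, 30 min dye load 37 °C, 20 min compound RT / Signal: kinetic calcium fluorescence imaging with Fluo4-AM dye, 2 µM / Measure: Agonist-evoked peak-minus-minimum fluorescence over baseline, integrated ratio, B score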
Active calls of the source: *; i = inactive; nt = no result shown. Hits are enriched below; roughly 3.5% of the tested compounds scored in any of these assays.

SMILES	MrgX1 allo act	MrgX1 agonist	RGS4 block	MrgX1 antagonist	RGS4 pot
Cn1c(=O)c2c(ncn2CCOc2ccc(Br)cc2)n(C)c1=O	i	i	i	i	i
CCOc1cc(C)c(C(C)C)cc1S(=O)(=O)N1CCOCC1	i	i	i	i	i
CCCc1nc2ccc(NC(=O)c3ccco3)cc2c(=O)n1Cc1ccc(Cl)cc1	i	i	i	-6.7*	i
COc1ccc(C(=O)N2CCC(C(=O)N3CCN(Cc4ccccc4)CC3)CC2)cc1	i	i	i	i	i
CCN(C(=O)COc1ncnc2sccc12)c1ccccc1	i	i	i	i	i
COc1ccc2c(c1)C(c1ccccc1)NC(=O)C2 (stereo not given)	i	i	i	i	i
Cc1cc(O)c(C(C)C)cc1N=Nc1ccccc1C(=O)O	i	i	i	i	i
COc1ccc(/C=N/NS(=O)(=O)c2ccc(F)cc2)cc1COc1cc(F)ccc1[N+](=O)[O-]	i	i	i	i	i
O=c1[nH]c(C2CCN(S(=O)(=O)c3ccc4c(c3)OCCO4)CC2)nc2c1nnn2Cc1ccc(F)cc1	i	i	i	i	i
Cc1cccc(NC(=O)c2cccnc2)c1	i	i	i	i	i
C#CCOCCOCCOCCNc1nc(N2CCN(C(=O)CCCCCCCCCCNC(=O)[C@H](CCCN=C(N)N)n3cc(C[C@@H](C)CC)nn3)CC2)nc(N2CCN(C(=O)CCCCCCCCCCNC(=O)[C@@H]([C@H](C)CC)n3cc(CCCCCN)nn3)CC2)n1	i	51*	nt	i	nt
CC[n+]1c(/C=C/Nc2ccccc2)oc2ccccc21	i	i	i	i	i
CCOC(=O)c1ccc(N2C(=O)C3CC=CCC3C2=O)cc1 (stereo not given)	i	i	i	i	i
NNC(=O)CNC(=O)c1cccc(Br)c1	6.5*	i	i	i	i
Cc1cc2n(n1)C(c1ccccc1)CC(c1ccc(Br)cc1)=N2 (stereo not given)	15*	i	nt	i	nt
CCC1CCCCN1CCCNS(=O)(=O)c1ccc2c(c1)oc(=O)n2C (stereo not given)	18*	i	i	i	i
O=C1/C(=C/c2ccco2)CCC1C1CCCC1 (stereo not given)	i	i	i	i	i
Cc1noc(C)c1COC(=O)c1cccc(S(=O)(=O)N2c3ccccc3CC2C)c1 (stereo not given)	i	i	i	i	-7.4*
COc1cccc(NS(=O)(=O)c2csc(C(N)=O)c2)c1	i	i	i	i	i
O=C(c1cccc(C(=O)N(c2ccccn2)C2CCCCC2)c1)N(c1ccccn1)C1CCCCC1	i	i	i	-6.8*	i
COc1ccc(NC(=O)COC(=O)Cc2c(F)cccc2Cl)cc1	i	i	i	i	i
CSC1=C(C#N)C(c2ccccc2Cl)C2=C(N1)c1ccccc1C2=O (stereo not given)	i	32*	i	i	i
COCCCNC(=O)c1cc2c(=O)n3cc(C)ccc3nc2nc1NCC1CCCO1 (stereo not given)	i	i	i	-7.6*	i
Cc1ccc(-n2ncc3c2CCCC3NC(=O)CCCN2CCCCC2=O)cc1C (stereo not given)	i	i	i	i	i
O=C(NC(=S)NC1CCN(Cc2ccccc2)CC1)c1ccc(F)cc1	i	i	i	i	i
SMILES	MrgX1 allo act	MrgX1 agonist	RGS4 block	MrgX1 antagonist	RGS4 pot
O=C1CC2c3ccccc3C1C1C(=O)N(CCO)C(=O)C21 (stereo not given)	i	i	i	i	i
O=c1c2ccc([N+](=O)[O-])cc2ncn1CCOc1ccc(Cl)cc1	i	i	i	i	-8.2*
COc1ccc(C(=O)/C=C2/C(=O)Nc3ccccc32)cc1OC	i	i	12*	i	i
C/C(=N\N=C(N)N)c1ccc(Cl)c(Cl)c1	14*	i	i	i	i
CCc1ccc(NC(=O)c2nc(S(=O)(=O)Cc3ccccc3)ncc2Cl)cc1	i	i	i	i	i
COc1ccc([N+](=O)[O-])cc1NC(=O)Cc1noc2ccccc12	i	i	i	-9.7*	i
COc1ccc(/C=C2\SC(=Nc3ccccc3)NC2=O)cc1	i	i	i	i	i
NC(=S)N/N=C\c1ccccc1OCc1ccccc1	i	i	i	-8.7*	i
CCOC(=O)C(C(=O)OCC)C(C(=O)OCC)N1CCOCC1 (stereo not given)	i	31*	i	i	i
O=C(O)/C=C/C(=O)c1ccc2c(c1)CCc1ccccc1-2	i	i	i	-5.2*	i
COc1cccc(C(c2c(C)[nH]n(-c3ccccc3)c2=O)c2c(C)[nH]n(-c3ccccc3)c2=O)c1O	i	i	i	i	i
CCc1ccccc1NC(=O)CSc1nc(-c2ccccc2)nn1C(=O)c1cccc([N+](=O)[O-])c1	i	i	i	i	i
CCN(CC)c1ccc(C(=O)OCC(=O)NC(C)(C)C)cc1	i	i	i	i	i
C=CCNC(=S)NCC	i	i	i	i	i
NC(=O)CSc1nnnn1-c1ccccc1Cl	i	i	i	i	i
COC(=O)C1=C(C)N(C)C(C)=C(C(=O)OC)C1c1ccc(F)c(Br)c1	i	i	i	i	-7.2*
C/C(Cl)=C\Cn1c(NCCc2ccccc2)nc2c1c(=O)n(C)c(=O)n2C	i	i	i	i	i
Cc1ccc(C(O)(CCN2CCCCC2)c2ccccc2)cc1 (stereo not given)	i	i	i	i	-7.6*
O=C(O)C1=CC[C@@H](c2ccc(Cl)cc2)N(S(=O)(=O)c2ccc(Cl)cc2)[C@H]1c1ccc(F)cc1	8.3*	i	nt	i	nt
CCOC(=O)C(=O)N1CCN(c2cc3c(cc2[N+](=O)[O-])n(C)c(=O)n3C)CC1	i	i	i	i	i
NC(N)=N/N=C/c1ccc(OCc2ccccc2Cl)cc1	i	i	i	i	-10*
CCN(CC)S(=O)(=O)c1ccc(-c2nnc(SCC(=O)Nc3cc(OC)cc(OC)c3)o2)cc1	i	i	i	-4.6*	i
O=C(CSc1ccc2nnc(-c3ccccn3)n2n1)Nc1ccccc1C(F)(F)F	i	i	i	i	i
O=S(=O)(Nc1ccc2c(c1)OCCO2)c1cccs1	i	i	i	-4.6*	i
